Only a selection was taken, and hits are over-represented in it overall.
UPR CHOP act = apoptotic UPR (CHOP) activation; CHO-CHOP luciferase reporter, luminescence; percent of tunicamycin response over DMSO baseline; activation, % at 10 µM; 330,000 tested, 0.34% active; AID 449763;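 active = at 10 µM dose, activation of 40% or more, normalized to positive control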;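 note: 100% = tunicamycin at 10 µg/mL and 0% = DMSO alone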
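Dosing – one dose, 10 µM in 0.5% DMSO · System – CHO-CHOP cells, stable luciferase reporter of PERK-eIF2a-CHOP signalling · Input – 500 cells/well · Control set – tunicamycin 10 µg/mL final as positive, DMSO-only wells as negative · Timing – 6 h compound treatment, 37 °C · Measure – % activation vs tunicamycin · Technique – luminescence read with Steady-Glo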
Dynein cargo inh = dynein cargo transport inhibition. z-score, hits read low. AID 1381. 220,000 tested, 0.47% active. 3617.4 mouse cells, GR-EGFP nuclear translocation imaging; test concentration mostly 20 µM; stimulated with dexamethasone, 1 µM; stronger effect = lower value;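 active = plate z-score of nuclear minus cytoplasmic receptor signal below a set negative limit, without overly bright fluorescence or cell loss, cut at about -3.5 in these data, passing the limit was not always enough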;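 note: z-score of nuclear minus cytoplasmic ring GR-EGFP intensity difference per well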
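Buffer or medium: tetracycline-free induction medium containing charcoal-stripped FBS / Reagent: dexamethasone agonist, 1.0 µM final, for 30 min / Technique: automated 10x imaging of fixed Hoechst-stained cells / Times: induction 48 h, compound 1 h, agonist 30 min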
pCIP destab = compounds decreasing mouse p/CIP protein stability. 290,000 tested, 0.01% active. F442A p/CIP-EGFP cells, EGFP fluorescence, 16 h. Q05BA5. decrease of EGFP signal, % at 10 µM;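 active = EGFP signal decrease of at least 30% at 10 µM or well 3 SD below plate mean, unless failing retest; inactive = the rest, including hits failing retest or dose response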
CHOP inh = CHOP inhibition in unfolded protein response. CHO-K1 CHOP-promoter luciferase, tunicamycin-induced, 15-18 h. inhibition, % at 10 µM. 220,000 tested, 3.8% active. AID 2732;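 active = compounds that reduced the stress-induced luciferase reporter signal by more than about 70% of percent inhibition, limit read from the data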;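 note: 0% = tunicamycin plus vehicle and 100% = wells without tunicamycin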
B2AR ag = agonists of human beta-2 adrenergic receptor inducing internalization; response, % (test concentration not listed); AID 504454; Am2.2-beta2AR cells, FAP receptor internalization, flow cytometry; 340,000 tested, 0.43% active;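 active = response above a set limit, near 3 SD of response in nonfluorescent compounds, cut at about 42% in these data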
UPR XBP1 act = activators of adaptive arm of unfolded protein response (XBP1). activation, % at 20 µM. CHO-XBP1 luciferase reporter, IRE1-XBP1 UPR activation, luminescence; percent of tunicamycin response, DMSO as zero. 330,000 tested, 0.33% active;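 active = versus positive control, 20 µM dose yields 30% or more activation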;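 note: 100% = tunicamycin at 10 µg/mL and 0% = DMSO only wells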
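Material: CHO cell line with stable XBP1 luciferase reporter; schedule: 16-18 h cell attachment at 37 °C, then 6 h compound exposure; signal: glow luminescence from Steady-Glo reagent; medium: serum-containing F12 medium, 10% FBS; benchmarks: tunicamycin 10 µg/mL and vehicle-only wells; read-out: percent activation relative to tunicamycin reference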
Dynein confirm = dynein cargo transport inhibition, confirmation; shares compounds with Dynein cargo inh; 3617.4 GR-EGFP nuclear translocation imaging, dexamethasone-induced; calls only at 20 µM; 1,000 tested, 69% active; AID 463116;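 active = inhibition of receptor movement into the nucleus at or above a set limit in both runs, with normal cell brightness and cell count; inconclusive = limit reached in only one run, brightness and count normal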;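 note: dexamethasone at 1 µM final in well for 30 min; nuclear minus cytoplasmic GR-EGFP mean intensity difference in channel 2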
Starred values were filed as active, the others as inactive; i = inactive; ? = inconclusive; . = not tested or not shown; + = active, no number.

SMILES	UPR CHOP act	Dynein cargo inh	pCIP destab	CHOP inh	B2AR ag	UPR XBP1 act	Dynein confirm
Cc1ccc(C2=NS(=O)(=O)N(C)C(C(=O)Nc3cc(C)n(CC(=O)N4CCC(C)CC4)n3)=C2)cc1	1	.	-8	.	-10	-8	.
COc1cccc(NC(=O)N(Cc2cc3cc(C)cc(C)c3[nH]c2=O)CC2COCCO2)c1 (stereo unspecified)	0	-0.13	14	-6	8	0	.
COc1ccc(C(C(=O)NC2CCCC2)N(C(=O)c2ccoc2C)c2ccc(C)cc2)cc1 (stereo unspecified)	0	0.05	3	-3	0	-4	.
CCCc1cc(-n2ccnc2)n2c(nc3ccccc32)c1C#N	1	-8.1	-16	-51	-38	-4	i
Cc1cc(-n2c(C)cc(C(=O)CN3C(=O)C(=O)N(C)C3=O)c2C)no1	0	.	.	.	5	-3	.
O=C(Nc1ccccc1)c1nnsc1S(=O)c1ccc(Cl)cc1 (stereo unspecified)	-11	-3.5*	5	75*	38	-9	+
Cc1ccc(NC(=O)C(c2ccccc2)N2CCN(C(=O)c3ccco3)CC2)cc1Cl (stereo unspecified)	2	.	.	.	2	-5	.
C=CCS(=O)(=O)c1nc2ccccc2s1	32	-5.4*	-2	-9	28	-10	i
COCCn1c(SCC(=O)Nc2ncc(C)s2)nc2sc3c(c2c1=O)CCC3	-2	0.2	2	12	.	0	.
CC1OC(OC2C(OC3C(O[C@H]4CC[C@]5(C)C6C=C[C@]78OC[C@@]9(CC[C@@H](C)[C@H](C)C97)[C@H](O)C[C@@]8(C)[C@]6(C)CC[C@H]5C4(C)C)OC(C)C(O)C3O)OC(CO)C(O)C2O)C(O)C(O)C1O (stereo partly specified)	.	-3.9*	-11	101*	.	.	i
O=C(Cc1cccs1)N=Nc1c(O)[nH]c2ccc(Br)cc12	1	0.13	0	-7	-20	-1	.
CCN(c1ccccc1)S(=O)(=O)c1ccc(Cl)nc1	2	2.2	3	2	-3	1	.
CC1(C)COC(/C=C/c2cccc([N+](=O)[O-])c2)=N1	1	-4.5*	1	-37	17	-3	+
CC[n+]1c(/C=C/C=C/N(C(C)=O)c2ccccc2)sc2cc(OC)ccc21	.	-3.8*	-19	0	.	.	+
CCOC(=O)COc1ccc2ccccc2c1/C=C/[N+](=O)[O-]	.	-4.8*	-10	109*	44*	.	+
COc1cc(Cl)ccc1OCc1cc(C(=O)N2CCN(c3ccccn3)CC2)no1	1	.	1	.	-4	-2	.
CCOCCCn1c(=N)c(C(N)=S)cc2c(=O)n3cccc(C)c3nc21	1	0.3	-5	-40	-5	5	.
Cc1ccc(O)c(C(=O)CC(=O)c2ccc(Cl)cc2)c1	.	.	2	.	15	.	.
Brc1cc(Br)c2nc(-c3cccs3)ccc2c1	3	2.9	-68	69	-5	2	.
COc1ccc2ccccc2c1/C=N/Nc1ccc(Cl)c(C(=O)O)c1	1	.	-2	.	-1	4	.
CCCSc1cc(NCCOC(=O)CCC)c([N+](=O)[O-])c2nonc12	6	-4.9*	1	68	1	-4	+
CS(=O)(=O)c1ccc(C(=O)OCc2nnc(-c3ccc(Cl)cc3)o2)cc1[N+](=O)[O-]	2	-5.6*	7	79*	93*	3	+
COC(=O)C1=C(C)N(Cc2ccco2)C(=O)/C1=C\c1ccc([N+](=O)[O-])cc1	3	-3.6*	-15	-31	19	7	+
O=C(c1nc[nH]c1C(=O)N1CCN(c2ccccc2)CC1)N1CCN(c2ccccc2)CC1	0	.	.	.	1	-2	.
CC1=CC(C)(C)n2c(O)c(C3=NC(=S)NC3=O)c3cc(OC(=O)c4cccc5ccccc45)cc1c32	4	0.036	2	18	19	9	.
SMILES	UPR CHOP act	Dynein cargo inh	pCIP destab	CHOP inh	B2AR ag	UPR XBP1 act	Dynein confirm
COc1cccc(OCC(=O)N2CCCc3ccccc32)c1	3	.	0	.	1	-1	.
C#CC(=O)N(c1ccc(OC)cc1OC)C(C(=O)NC1CCCC1)c1cccs1 (stereo unspecified)	-8	-4.4*	-8	107*	-401	-9	+
CCn1c(=O)cc(C(=O)OC)sc1=Nc1ccc(F)c(F)c1	8	-3.9*	-4	96*	7	6	+
C=C(CCC(=O)c1ccccc1)C(=O)c1ccccc1	.	-3.8*	1	-8	10	.	+
Cc1nn(C(=O)c2cccnc2)c(C)c1Sc1ccccc1	-1	-0.64	-1	68	3	-1	.
CC(C)(C)OC(=O)[C@H](Cc1ccccc1)NC(=O)c1[nH]cnc1C(=O)Nc1cccc(Cl)c1	2	-0.53	-5	29	7	5	.
COCCN(C(=O)CNC(=O)c1ccco1)C(C(=O)NC1CCCC1)c1ccc(OC)c(OC)c1 (stereo unspecified)	2	.	-7	.	20	0	.
CN1CCN(C2=CC3=CC(=C(C#N)C#N)CCC3CC2)CC1 (stereo unspecified)	.	-3.8*	-790	6	-845	.	i
N#Cc1c(C(F)(F)F)cc(-c2ccccc2)nc1SCc1nc(N)nc(N2CCOCC2)n1	1	-3.8	-41	39	-177	1	+
O=C(/C=C/c1ccncc1)c1ccc2c(c1)OCCO2	5	-5.4*	-9	-105	-1	-3	+
COc1ccc(C(=O)c2sc3nc(C)cc(-c4cccs4)c3c2N)cc1OC	.	-6.5	-10	36	-83	.	i
Nc1ccc(O)cc1C(=O)OCC(=O)c1ccc(C2CCCCC2)cc1	.	-3.5*	-13	39	4	.	+
Cc1cccc2cc(CN(Cc3nnnn3C3CCCC3)C3CCCCC3)c(=O)[nH]c12	0	-0.46	.	.	-8	-3	.
COC1=C(C)C(O)=C(C(=O)/C=C/c2ccccc2)C(=O)C1(C)C	0	-5.2*	-12	1	3	1	+
CN(C)C(CNC(=O)C1CCN(C(=O)/C=C/c2ccccc2)CC1)c1ccccc1 (stereo unspecified)	4	.	-7	.	-5	1	.
O=C(CC1Sc2ncnn2C1=O)Nc1ccc(Cl)cc1 (stereo unspecified)	2	-3.6*	-5	49	.	-2	i
O=C(CNC(=O)c1cccc(Br)c1)N/N=C/c1cccs1	0	.	-6	.	-6	0	.
C=CCn1c(Sc2ncc([N+](=O)[O-])s2)n[nH]c1=O	-9	-5.7*	-16	49	33	-10	+
CC1(C)OC(=O)C=C[C@]2(C)[C@H]3CC[C@@]4(C)[C@H](c5ccoc5)OC(=O)[C@H]5O[C@]54[C@]3(C)C(=O)C[C@@H]12	0	.	.	.	-8	-1	.
CCN1CCN(C2=CC3=CC(=C(C#N)C#N)CCC3CC2)CC1 (stereo unspecified)	.	-5.2*	-808	5	i	.	+

Assay outcomes: PubChem, several laboratories
